We go through one compound from ChEMBL document CHEMBL1143425, “Paradoxical growth effect of caspofungin observed on biofilms and planktonic cells of five different Candida species” (2007).

Values after ≈ are worked out from the molar mass of the structure shown. Active and inactive are the calls of the source.

Experiment [1] deals with Candida orthopsilosis. As to the kind of experiment: Antimicrobial activity against Candida orthopsilosis BR-A38 grown as biofilm after 48 hrs by XTT reduction assay. It counts as functional. Conditions: Lodderomyces orthopsilosis. Summed up: (§1)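 Sabouraud-grown cells were shaken overnight (18 h, 120 rpm, 35°C) in RPMI 1640 with MOPS at pH 7.0, then washed and set at ~1 × 10^7 cells/ml. Attachment lasted 1.5 h at 37°C, and growth ran 24 h before challenge. Caspofungin was added in RPMI at 2–1,024 μg/ml (10 doublings) for 48 h at 35°C with shaking. XTT-menadione was read at 490 nm after 1 h at 35°C in the dark, with blank wells subtracted. MIC was taken as 50% reduction versus drug-free wells, and PG as >50% of control above MIC. Assays were run in duplicate.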

In the next experiment the test system is Candida metapsilosis. As to the kind of experiment: Antimicrobial activity against Candida metapsilosis BR-A43 grown as planktonic cell after 48 hrs by XTT reduction assay. It counts as functional. Particulars: Lodderomyces metapsilosis. Summed up: (§2)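 Planktonic cells were tested by CLSI M27-A2 broth microdilution with caspofungin in water, incubated 48 h. XTT-menadione was added to each well, plates were held 1 h at 35°C in the dark and centrifuged, and supernatant absorbance was read at 490 nm. MIC was defined as 50% decrease in metabolic activity versus drug-free control. PG was defined as ≥20% of control activity at concentrations above MIC.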

Experiment [2] has as its system Candida parapsilosis. As to the kind of experiment: Antimicrobial activity against Candida parapsilosis BR-A26 grown as planktonic cell assessed as concentration producing paradoxical growth after 48 hrs by XTT reduction assay. It counts as functional. Summed up:
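Planktonic broth microdilution followed CLSI M27-A2, with caspofungin dissolved in water. After 48 h, XTT-menadione was added to each well and plates were incubated 1 h at 35°C in the dark. Cells were pelleted by centrifugation and the supernatant was read at 490 nm. MIC was the lowest concentration giving a 50% drop in metabolic activity versus the drug-free control. PG was ≥20% of drug-free activity above the MIC.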
In general terms: Tetrazolium assays rely on reduction of a dye to a coloured formazan, in cell work by metabolically active cells.

Experiment [3] deals with Candida parapsilosis. As to the kind of experiment: Antimicrobial activity against Candida parapsilosis BR-A27 grown as biofilm after 48 hrs by XTT reduction assay. It counts as functional. Conditions: Lodderomyces parapsilosis. Summed up:
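Clinical isolates were grown overnight (18 h, 35°C, 120 rpm) in RPMI 1640 with MOPS, pH 7.0, then washed and set to ~1 × 10^7 cells/ml. Cells attached for 1.5 h at 37°C, 75 rpm, then biofilms grew 24 h. Caspofungin was given as doubling dilutions of 2–1,024 μg/ml for 48 h at 35°C, 75 rpm. Read-out was XTT-menadione in PBS, 1 h at 35°C in the dark, A490, cell-free blank subtracted. MIC was a 50% drop in activity versus drug-free; PG was >50% of control above MIC. Run in duplicate.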

Another experiment concerns Candida tropicalis. As to the kind of experiment: Effect on morphology in Candida tropicalis grown as planktonic cells assessed as inhibition of hyphae and pseudohyphae at 8 ug/ml after 48 hrs. It counts as functional, organism-based. In a few lines:
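Clinical isolates were tested by CLSI M27-A2 broth microdilution with caspofungin dissolved in sterile water. After 48 h incubation, cells were taken from drug-containing and drug-free control wells. They were examined by light microscopy at ×400 for hyphae or pseudohyphae, rounding or clumping, and enlarged globose cells.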

Experiment [4] concerns Candida orthopsilosis. As to the kind of experiment: Antimicrobial activity against Candida orthopsilosis BR-A34 grown as planktonic cell assessed as concentration producing paradoxical growth after 48 hrs by XTT reduction assay. It counts as functional. In a few lines: as §2
The subject of a further experiment is Candida albicans. As to the kind of experiment: Antimicrobial activity against Candida albicans BR-A7 grown as biofilm assessed as concentration producing paradoxical growth after 48 hrs by XTT reduction assay. It counts as functional. Summed up: as §1
In experiment [5] the test system is Candida orthopsilosis. As to the kind of experiment: Antimicrobial activity against Candida orthopsilosis BR-A34 grown as planktonic cell after 48 hrs by XTT reduction assay. It counts as functional. Conditions: Lodderomyces orthopsilosis. Summed up:
as §2

On to `CC[C@H](C)C[C@H](C)CCCCCCCCC(=O)N[C@H]1C[C@@H](O)[C@@H](NCCN)NC(=O)[C@@H]2[C@@H](O)CCN2C(=O)[C@H]([C@H](O)CCN)NC(=O)[C@H]([C@H](O)[C@@H](O)c2ccc(O)cc2)NC(=O)[C@@H]2C[C@@H](O)CN2C(=O)[C@H]([C@@H](C)O)NC1=O` [CASPOFUNGIN], for which the MIC with Candida orthopsilosis [1] turned out to be 512 µg/mL (≈ 468 µM); in the experiment on Candida metapsilosis, 2 µg/mL (≈ 1.83 µM); against Candida parapsilosis [3] it was 256 µg/mL (≈ 234 µM); in the experiment on Candida orthopsilosis [5], 1 µg/mL (≈ 0.915 µM). Also, the Activity was 16 µg/mL in the experiment on Candida parapsilosis [2], 4 µg/mL with Candida orthopsilosis [4] and 16 µg/mL in the experiment with Candida albicans. Further, the result in the experiment on Candida tropicalis was Active.
